Experiments:
[1] = molecular target: Sigma non-opioid intracellular receptor 1 (Rattus norvegicus, UniProt Q9R0C9); experiment: Displacement of [3H](+)-pentazocine from sigma 1 receptor in rat brain homogenates after 120 mins by liquid scintillation counting
Summary of the method: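 σ1 sites labelled with 5 nM [3H](+)-pentazocine in rat brain homogenate; nonspecific binding defined with 10 μM haloperidol. Up to 12 competitor concentrations, incubated 120 min at 25 °C. Terminated by vacuum filtration onto PEI-soaked GF/B filters, bound radioactivity counted by liquid scintillation. Ki obtained by Cheng–Prusoff.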

[2] = molecular target: Kappa-type opioid receptor (Homo sapiens, UniProt P41145); experiment: Displacement of [3H]U69,593 from human kappa opioid receptor expressed in CHO cells after 120 mins by liquid scintillation counting
Chain of Kappa-type opioid receptor (P41145 whole entry): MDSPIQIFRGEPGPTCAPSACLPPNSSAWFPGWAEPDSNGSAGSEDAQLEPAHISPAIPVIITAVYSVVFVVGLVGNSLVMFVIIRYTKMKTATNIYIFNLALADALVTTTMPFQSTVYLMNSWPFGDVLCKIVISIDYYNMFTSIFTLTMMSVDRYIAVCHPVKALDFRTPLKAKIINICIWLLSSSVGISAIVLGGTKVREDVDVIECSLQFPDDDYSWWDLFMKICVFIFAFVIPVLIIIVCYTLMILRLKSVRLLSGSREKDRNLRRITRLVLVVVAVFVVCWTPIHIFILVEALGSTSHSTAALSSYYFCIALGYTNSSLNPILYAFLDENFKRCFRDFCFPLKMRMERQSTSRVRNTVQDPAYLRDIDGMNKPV
Summary of the method: (§1)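 Membranes from CHO cells stably expressing human μ, δ or κ opioid receptor. Radioligands: μ 1.3 nM [3H]DAMGO, δ 1.2 nM [3H]DPDPE, κ 1.7 nM [3H]U69,593; nonspecific with 1 μM of the matching unlabelled ligand.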

[3] = molecular target: Delta-type opioid receptor (Homo sapiens, UniProt P41143); experiment: Displacement of [3H]DPDPE from human delta opioid receptor expressed in CHO cells after 120 mins by liquid scintillation counting; summary of the method: as §1
Chain of Delta-type opioid receptor (P41143 whole entry): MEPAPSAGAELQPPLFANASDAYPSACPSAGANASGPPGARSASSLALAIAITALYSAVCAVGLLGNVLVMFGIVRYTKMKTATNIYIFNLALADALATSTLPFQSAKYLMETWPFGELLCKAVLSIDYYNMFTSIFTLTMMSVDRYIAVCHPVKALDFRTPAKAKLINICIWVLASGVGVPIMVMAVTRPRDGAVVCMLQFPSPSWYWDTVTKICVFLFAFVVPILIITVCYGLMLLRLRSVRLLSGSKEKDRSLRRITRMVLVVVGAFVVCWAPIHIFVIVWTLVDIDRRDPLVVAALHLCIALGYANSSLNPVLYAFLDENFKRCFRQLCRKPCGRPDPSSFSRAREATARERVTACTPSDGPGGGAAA

Mu-type opioid receptor = Mu-type opioid receptor (Homo sapiens, UniProt P35372); experiment: Displacement of [3H]DAMGO from human mu opioid receptor expressed in CHO cells after 120 mins by liquid scintillation counting; summary of the method: as §1
Chain of Mu-type opioid receptor (P35372 whole entry): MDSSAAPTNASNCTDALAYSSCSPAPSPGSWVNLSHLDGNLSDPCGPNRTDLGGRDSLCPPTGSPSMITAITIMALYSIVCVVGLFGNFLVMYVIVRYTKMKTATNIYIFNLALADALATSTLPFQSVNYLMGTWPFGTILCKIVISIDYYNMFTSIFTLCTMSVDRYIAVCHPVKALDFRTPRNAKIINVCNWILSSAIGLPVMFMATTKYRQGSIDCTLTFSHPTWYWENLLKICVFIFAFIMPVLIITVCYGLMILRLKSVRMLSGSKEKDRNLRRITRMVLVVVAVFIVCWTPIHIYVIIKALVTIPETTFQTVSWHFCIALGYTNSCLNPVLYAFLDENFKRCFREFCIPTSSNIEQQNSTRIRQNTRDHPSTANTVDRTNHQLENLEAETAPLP

Chain of Sigma non-opioid intracellular receptor 1 (Q9R0C9 whole entry): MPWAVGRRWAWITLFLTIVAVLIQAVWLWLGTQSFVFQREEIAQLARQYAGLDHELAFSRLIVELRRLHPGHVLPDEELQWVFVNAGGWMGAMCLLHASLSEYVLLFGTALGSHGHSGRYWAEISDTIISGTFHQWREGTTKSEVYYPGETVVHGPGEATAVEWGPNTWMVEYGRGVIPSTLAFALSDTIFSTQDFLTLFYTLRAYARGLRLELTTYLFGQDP

Compound | Ki [1] | Ki [2] | Ki [3] | Ki (Mu-type opioid receptor)
CN(C)[C@H]1CCCC[C@@H]1OC/C=C/c1ccccc1 | 0.0046 µM | > 10 µM | > 10 µM | 4.2 µM
CN(CCc1ccccc1)[C@H]1CCCC[C@@H]1O | 0.12 µM | > 10 µM | > 10 µM | > 10 µM
CN(CCc1ccccc1)[C@H]1CCCC[C@@H]1OCCCc1ccccc1 | 0.084 µM |  | > 10 µM | 1.6 µM

Now from value to compound:

Ki [1] | Ki [2] | Ki [3] | Ki (Mu-type opioid receptor) | Compound
0.79 µM | 2.2 µM | 6.2 µM | 3.1 µM | CN(CCCc1ccccc1)[C@H]1CCCC[C@@H]1OCCCc1ccccc1
0.059 µM | > 10 µM | > 10 µM | 2.3 µM | CN(C)[C@H]1CCCC[C@@H]1OCCCc1ccccc1
0.019 µM | > 10 µM | > 10 µM |  | CN(CCCc1ccccc1)[C@H]1CCCC[C@@H]1O

— BindingDB's records for doi:10.1016/j.bmc.2013.06.068 (University of Maryland, 2013)
